Here are results for twelve molecules from ChEMBL document CHEMBL4837217, “Design, synthesis, in vitro and in vivo biological evaluation of pyranone-piperazine analogs as potent antileishmanial agents” (Eur J Med Chem, 2021).

SMILES strings stand for the structures. Active and inactive are the calls of the source. The calls are words filed in the database; no cut-off is given here.

The first assay has as its system Leishmania donovani. Description: Antileishmanial activity against amastigote stage of Leishmania donovani MHOM/IN/80/Dd8 harboring luciferase gene infected in mouse J774 cells assessed as parasite growth inhibition at 50 uM incubated for 72 hrs by Steady-Glo reagent based luciferase assay. The assay is classed as functional. The following applies: MHOM/IN/80/Dd8, J774. The method, boiled down:
(§1)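 J774 murine macrophages, 4 × 10⁴ cells/well in RPMI with 10% FBS for 24 h, are infected for 24 h at 37 °C, 5% CO₂ with stationary-phase luciferase-transfected L. donovani Dd8 promastigotes at a 1:8 macrophage:parasite ratio. Compounds are dissolved in DMSO. Luminescence is read after Steady-Glo is added in PBS. IC₅₀ is taken from a four-parameter Hill nonlinear regression. Miltefosine is the reference.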
Regarding `N#Cc1c(N2CCN(c3ccccc3O)CC2)cc(-c2ccc(Br)cc2)c2c1CCSC2`, the inhibition (in general, the relative decrease from the control value, in per cent) at 50 µM came out at 83.3%.

Regarding `N#Cc1c(N2CCN(c3ccccc3O)CC2)cc(-c2cccs2)c2c1CCSC2`, the inhibition at 50 µM was 72.6%.

For `N#Cc1c(N2CCN(c3ccccc3O)CC2)cc(-c2cccs2)c2c1CSC2`, the inhibition at 50 µM turned out to be 79.3%.

Regarding `N#Cc1c(N2CCN(c3ccccc3O)CC2)c2c(oc1=O)-c1ccccc1C2`, the inhibition at 50 µM came out at 60%.

Take `N#Cc1c(N2CCN(c3ccccc3Cl)CC2)cc(-c2ccc(Cl)cc2)oc1=O`: the inhibition at 50 µM stood at 71%.

As for `N#Cc1c(N2CCN(c3ccccc3Cl)CC2)cc(-c2ccc(Br)cc2)oc1=O`, the inhibition at 50 µM was determined as 68.5%.

With `N#Cc1c(N2CCN(c3ccccc3Cl)CC2)cc(-c2ccccc2)oc1=O`, the inhibition at 50 µM stood at 73.7%.

As for `COc1ccccc1N1CCN(c2cc(-c3ccc(Br)cc3)oc(=O)c2C#N)CC1`, the inhibition at 50 µM came out at 58.3%.

In the case of `COc1ccc(-c2cc(N3CCN(c4ccccc4O)CC3)c(C#N)c(=O)o2)cc1`, the inhibition at 50 µM was determined as 84.4%.

As to `N#Cc1c(N2CCN(c3cccc(Cl)c3)CC2)cc(-c2ccccc2)oc1=O`, the inhibition at 50 µM came out at 72.1%.

The subject of another assay is Leishmania donovani. The experiment in a line: Antileishmanial activity against amastigote stage of Leishmania donovani MHOM/IN/80/Dd8 harboring luciferase gene infected in mouse J774 cells assessed as parasite growth inhibition incubated for 72 hrs by Steady-Glo reagent based luciferase assay. It is filed as functional, organism-based. The settings on record: MHOM/IN/80/Dd8, J774, 72 h. The method, boiled down:
as §1
Take `COc1ccc(-c2cc(N3CCN(c4ccccc4O)CC3)c(C#N)c(=O)o2)cc1`: the IC50 (commonly the concentration needed to halve the response being measured) was 13 µM.

Another assay relates to Leishmania donovani. Description: Antileishmanial activity against Leishmania donovani promastigotes assessed as parasite growth inhibition incubated for 72 hrs by Alamar Blue assay. The assay is classed as functional, organism-based.
Conditions: not given
Background: Resazurin is reduced to fluorescent resorufin, in cell work by metabolically active cells.
Take `c1ccc2[nH]c(-c3ccc(N4CCN(c5ccc(-c6nc7ccccc7[nH]6)cc5)CC4)cc3)nc2c1`: the IC50 is 0.41 µM.

The next assay deals with Leishmania donovani. The experiment in a line: Antileishmanial activity against log phase of Leishmania donovani MHOM/IN/80/Dd8 promastigotes assessed as reduction in cell viability at 25 uM incubated for 72 hrs by MTT assay.
Conditions: not given
The assay is classed as functional. The method, boiled down:
(§2)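 Log-phase luciferase-transfected L. donovani Dd8 promastigotes (M199 + 10% FBS, 24 °C) treated with compounds at 25 and 50 µM in DMSO, with 0.1% DMSO vehicle control. After 72 h, MTT added 4 h. Formazan dissolved in DMSO, read at 570 nm. Percent inhibition reported as mean ± SD of at least three independent experiments in replicate.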
For orientation: Tetrazolium dyes change colour on reduction, which living cells bring about.
For `N#Cc1c(N2CCN(c3ccccc3O)CC2)cc(-c2ccc(Br)cc2)c2c1CCSC2`, the inhibition entry was “inactive”.

Regarding `N#Cc1c(N2CCN(c3ccccc3O)CC2)cc(-c2cccs2)c2c1CCSC2`, the inhibition result was “inactive”.

For the molecule `N#Cc1c(N2CCN(c3ccccc3O)CC2)cc(-c2cccs2)c2c1CSC2`, the inhibition result was “inactive”.

As for `N#Cc1c(N2CCN(c3ccccc3O)CC2)c2c(oc1=O)-c1ccccc1C2`, the inhibition at 25 µM was found to be 14.2%.

For the molecule `N#Cc1c(N2CCN(c3ccccc3Cl)CC2)cc(-c2ccc(Cl)cc2)oc1=O`, the inhibition at 25 µM is 55.2%.

In the case of `N#Cc1c(N2CCN(c3ccccc3Cl)CC2)cc(-c2ccc(Br)cc2)oc1=O`, the inhibition at 25 µM was determined as 57.9%.

Regarding `N#Cc1c(N2CCN(c3ccccc3Cl)CC2)cc(-c2ccccc2)oc1=O`, the inhibition at 25 µM stood at 46.9%.

On to `COc1ccccc1N1CCN(c2cc(-c3ccc(Br)cc3)oc(=O)c2C#N)CC1`, for which the inhibition at 25 µM is 56.6%.

With `COc1ccc(-c2cc(N3CCN(c4ccccc4O)CC3)c(C#N)c(=O)o2)cc1`, the inhibition at 25 µM is 78.3%.

On to `N#Cc1c(N2CCN(c3cccc(Cl)c3)CC2)cc(-c2ccccc2)oc1=O`, for which the inhibition at 25 µM worked out at 44%.

The subject of another assay is Leishmania donovani. Description: Antileishmanial activity against log phase of Leishmania donovani MHOM/IN/80/Dd8 promastigotes assessed as reduction in cell viability at 50 uM incubated for 72 hrs by MTT assay. The assay is classed as functional.
Conditions: not given
The method, boiled down:
as §2
Turning to `N#Cc1c(N2CCN(c3ccccc3O)CC2)cc(-c2ccc(Br)cc2)c2c1CCSC2`, the inhibition at 50 µM is 33.3%.

In the case of `N#Cc1c(N2CCN(c3ccccc3O)CC2)cc(-c2cccs2)c2c1CCSC2`, the inhibition result was “inactive”.

For `N#Cc1c(N2CCN(c3ccccc3O)CC2)cc(-c2cccs2)c2c1CSC2`, the inhibition at 50 µM worked out at 4.8%.

`N#Cc1c(N2CCN(c3ccccc3O)CC2)c2c(oc1=O)-c1ccccc1C2`: the inhibition at 50 µM came out at 82.2%.

Consider `N#Cc1c(N2CCN(c3ccccc3Cl)CC2)cc(-c2ccc(Cl)cc2)oc1=O`, for which the inhibition at 50 µM was 58.3%.

With `N#Cc1c(N2CCN(c3ccccc3Cl)CC2)cc(-c2ccc(Br)cc2)oc1=O`, the inhibition at 50 µM is 66.5%.

As for `N#Cc1c(N2CCN(c3ccccc3Cl)CC2)cc(-c2ccccc2)oc1=O`, the inhibition at 50 µM was found to be 72.9%.

In the case of `COc1ccccc1N1CCN(c2cc(-c3ccc(Br)cc3)oc(=O)c2C#N)CC1`, the inhibition at 50 µM is 61.2%.

Consider `COc1ccc(-c2cc(N3CCN(c4ccccc4O)CC3)c(C#N)c(=O)o2)cc1`, for which the inhibition at 50 µM stood at 86.3%.

Turning to `N#Cc1c(N2CCN(c3cccc(Cl)c3)CC2)cc(-c2ccccc2)oc1=O`, the inhibition at 50 µM worked out at 57.3%.

A further assay has as its system Leishmania donovani. Description: Antileishmanial activity against amastigote stage of Leishmania donovani MHOM/IN/80/Dd8 harboring luciferase gene infected in mouse J774 cells assessed as parasite growth inhibition at 25 uM incubated for 72 hrs by Steady-Glo reagent based luciferase assay. It is filed as functional. The settings on record: MHOM/IN/80/Dd8, J774. The method, boiled down: as §1
Turning to `N#Cc1c(N2CCN(c3ccccc3O)CC2)cc(-c2ccc(Br)cc2)c2c1CCSC2`, the inhibition at 25 µM turned out to be 71%.

With `N#Cc1c(N2CCN(c3ccccc3O)CC2)cc(-c2cccs2)c2c1CCSC2`, the inhibition at 25 µM turned out to be 65%.

Turning to `N#Cc1c(N2CCN(c3ccccc3O)CC2)cc(-c2cccs2)c2c1CSC2`, the inhibition at 25 µM came out at 60.1%.

For the molecule `N#Cc1c(N2CCN(c3ccccc3O)CC2)c2c(oc1=O)-c1ccccc1C2`, the inhibition at 25 µM stood at 37.8%.

Take `N#Cc1c(N2CCN(c3ccccc3Cl)CC2)cc(-c2ccc(Cl)cc2)oc1=O`: the inhibition at 25 µM amounted to 73.1%.

Take `N#Cc1c(N2CCN(c3ccccc3Cl)CC2)cc(-c2ccc(Br)cc2)oc1=O`: the inhibition at 25 µM came out at 60.5%.

As for `N#Cc1c(N2CCN(c3ccccc3Cl)CC2)cc(-c2ccccc2)oc1=O`, the inhibition at 25 µM was 49.2%.

In the case of `COc1ccccc1N1CCN(c2cc(-c3ccc(Br)cc3)oc(=O)c2C#N)CC1`, the inhibition at 25 µM came to 43.3%.

As for `COc1ccc(-c2cc(N3CCN(c4ccccc4O)CC3)c(C#N)c(=O)o2)cc1`, the inhibition at 25 µM turned out to be 51.8%.

In the case of `N#Cc1c(N2CCN(c3cccc(Cl)c3)CC2)cc(-c2ccccc2)oc1=O`, the inhibition at 25 µM came to 47.4%.

Another assay concerns Leishmania. The experiment in a line: Antileishmanial activity against Leishmania. The assay is classed as functional, organism-based.
Conditions: not given
An outline of the steps: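 Antiamastigote assay: J774 murine macrophages in RPMI + 10% FBS, infected 24 h at 37 °C, 5% CO2 with stationary-phase luciferase-transfected L. donovani Dd8 promastigotes (1:8 macrophage:parasite). Infectivity confirmed by Giemsa staining on parallel slides. Compounds then added and incubated 72 h. Read-out by luciferase luminescence. IC50 from four-parameter Hill nonlinear regression of the dose-response.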
Consider `CCn1nc2cc(N/C(C)=C3/C(=O)C=C(C)OC3=O)ccc2c1Cl`, for which the IC50 was found to be 2.48 µM.
